Assay results from ChEMBL document CHEMBL4196009, “Novel vitexin-inspired scaffold against leukemia” (Eur J Med Chem, 2018).
Active and inactive are the calls of the source. No cut-off for these calls is given here.

Legend:
[1] = system: MDA-MB-231; test: Cell cycle arrest in human MDA-MB-231 cells assessed as accumulation at G2/M phase at 5 uM after 24 hrs by propidium iodide staining-based flow cytometry (reference value: 9.38%); format: functional
[2] = system: KOPN-8; test: Effect on c-Myc expression in human KOPN8 cells at 0.5 uM after 24 hrs by Western blot analysis relative to control; format: functional
[3] = system: KOPN-8; test: Effect on c-Myc expression in human KOPN8 cells at 0.5 uM pre-treated with NAC for 1 hr and measured after 24 hrs by Western blot analysis relative to control; format: functional
[4] = species: Homo sapiens; test: Inhibition of RNA polymerase 2 C-terminal domain phosphorylation at Ser2 residue in human KOPN8 cells at 0.5 uM after 24 hrs by Western blot analysis; format: cell-based
How it was run: (§1)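 KOPN-8 cells were exposed to compound for 3 h and 24 h, with or without N-acetylcysteine added to a parallel set as antioxidant. Lysates were analysed by Western blot for cleaved PARP, Mcl-1, Ser-2-phosphorylated RNAPII CTD, cMyc, total Rb and pRb. Signals were compared against controls for dose-dependent change.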

[5] = target: T1, Retinoblastoma-associated protein (Homo sapiens) (UniProt P06400); test: Inhibition of Rb phosphorylation in human KOPN8 cells assessed as ratio of phosphorylated Rb to total Rb levels at 0.5 uM pre-treated with NAC for 1 hr and measured after 3 hrs by Western blot analysis relative to control; format: cell-based
T1 sequence (whole entry): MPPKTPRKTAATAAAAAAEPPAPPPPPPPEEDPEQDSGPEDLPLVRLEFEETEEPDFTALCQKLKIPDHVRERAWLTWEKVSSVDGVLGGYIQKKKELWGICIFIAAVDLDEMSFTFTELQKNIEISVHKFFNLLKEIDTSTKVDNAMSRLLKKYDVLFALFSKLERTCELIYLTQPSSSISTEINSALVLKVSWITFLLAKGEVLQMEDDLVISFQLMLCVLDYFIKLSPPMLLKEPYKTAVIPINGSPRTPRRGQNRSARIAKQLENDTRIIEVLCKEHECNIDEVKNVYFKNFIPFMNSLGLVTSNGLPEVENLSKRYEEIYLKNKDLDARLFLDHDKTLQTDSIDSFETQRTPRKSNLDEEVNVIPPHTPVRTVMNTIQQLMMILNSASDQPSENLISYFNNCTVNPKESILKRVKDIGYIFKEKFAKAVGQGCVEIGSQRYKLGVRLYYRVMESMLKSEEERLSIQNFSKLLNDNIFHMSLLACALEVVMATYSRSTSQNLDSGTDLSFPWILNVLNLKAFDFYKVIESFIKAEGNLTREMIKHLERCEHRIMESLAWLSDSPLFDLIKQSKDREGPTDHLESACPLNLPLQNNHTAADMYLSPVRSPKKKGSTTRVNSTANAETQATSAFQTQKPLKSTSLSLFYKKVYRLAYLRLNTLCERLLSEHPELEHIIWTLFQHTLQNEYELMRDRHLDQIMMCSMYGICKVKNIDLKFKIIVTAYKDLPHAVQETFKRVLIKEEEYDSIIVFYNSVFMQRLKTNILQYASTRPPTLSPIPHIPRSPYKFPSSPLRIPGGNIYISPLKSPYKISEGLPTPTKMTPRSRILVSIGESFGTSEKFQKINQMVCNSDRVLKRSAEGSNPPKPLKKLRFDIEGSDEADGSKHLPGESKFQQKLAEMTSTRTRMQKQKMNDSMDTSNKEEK
How it was run: (§2)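 KOPN-8 pre-B ALL cells were treated for 3 h and 24 h, with or without N-acetyl cysteine added to a parallel set of cells as an antioxidant/ROS quencher. Lysates were analysed by Western blot for phosphorylated Rb and total Rb. The same blots also probed PARP cleavage, Mcl-1, Ser-2-phosphorylated RNAPII CTD and cMyc.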

[6] = species: Homo sapiens; test: Inhibition of RNA polymerase 2 C-terminal domain phosphorylation at Ser2 residue in human KOPN8 cells at 0.5 uM after 3 hrs by Western blot analysis relative to control; format: cell-based; how it was run: as §1
[7] = system: MDA-MB-231; test: Cell cycle arrest in human MDA-MB-231 cells assessed as accumulation at S phase at 5 uM after 24 hrs by propidium iodide staining-based flow cytometry (reference value: 20.15%); format: functional
[8] = system: KOPN-8; test: Induction of apoptosis in human KOPN8 cells assessed as upregulation of cleaved PARP level at 0.5 uM pre-treated with NAC for 1 hr and measured after 3 to 24 hrs by Western blot analysis; format: functional, cell-based; how it was run: as §1
[9] = system: KOPN-8; test: Effect on c-Myc expression in human KOPN8 cells at 0.5 uM after 3 hrs by Western blot analysis relative to control; format: functional
[10] = system: SUP-B15; test: Antiproliferative activity against human SUP-B15 cells after 72 hrs by CelTiter-Glo assay; format: functional, cell-based; conditions: SUP-B15, 72 h
[11] = system: BJ; test: Antiproliferative activity against human BJ cells after 72 hrs by CelTiter-Glo assay; format: cell-based
[12] = system: MDA-MB-231; test: Cell cycle arrest in human MDA-MB-231 cells assessed as accumulation at G0/G1 phase at 5 uM after 24 hrs by propidium iodide staining-based flow cytometry (reference value: 70.47%); format: functional
[13] = target: T1, Retinoblastoma-associated protein (Homo sapiens); test: Inhibition of Rb phosphorylation in human KOPN8 cells assessed as ratio of phosphorylated Rb to total Rb levels at 0.5 uM pre-treated with NAC for 1 hr and measured after 24 hrs by Western blot analysis relative to control; format: cell-based; how it was run: as §2
[14] = system: KOPN-8; test: Induction of apoptosis in human KOPN8 cells assessed as upregulation of cleaved PARP level at 0.5 uM after 3 to 24 hrs by Western blot analysis; format: functional, cell-based; how it was run: as §1
[15] = target: T1, Retinoblastoma-associated protein (Homo sapiens); test: Inhibition of Rb phosphorylation in human KOPN8 cells assessed as ratio of phosphorylated Rb to total Rb levels at 0.5 uM after 24 hrs by Western blot analysis relative to control; format: cell-based; how it was run: as §1
[16] = species: Homo sapiens; test: Inhibition of RNA polymerase 2 C-terminal domain phosphorylation at Ser2 residue in human KOPN8 cells at 0.5 uM pre-treated with NAC for 1 hr and measured after 24 hrs by Western blot analysis relative to control; format: cell-based; how it was run: as §1
[17] = system: KOPN-8; test: Antiproliferative activity against human KOPN8 cells after 72 hrs by CelTiter-Glo assay; format: functional, cell-based; conditions: KOPN-8, 72 h
[18] = system: UoC-B1; test: Antiproliferative activity against human UOCB1 cells after 72 hrs by CelTiter-Glo assay; format: functional, cell-based; conditions: UoC-B1, 72 h
[19] = system: KOPN-8; test: Induction of apoptosis in human KOPN8 cells assessed as effect on Mcl-1 level at 0.5 uM after 24 hrs by Western blot analysis relative to control; format: functional
[20] = system: SEM cells; test: Antiproliferative activity against human SEM cells after 72 hrs by CelTiter-Glo assay; format: functional, cell-based
[21] = system: KOPN-8; test: Induction of apoptosis in human KOPN8 cells assessed as effect on Mcl-1 level at 0.5 uM pre-treated with NAC for 1 hr and measured after 3 hrs by Western blot analysis relative to control; format: functional
[22] = system: KOPN-8; test: Induction of apoptosis in human KOPN8 cells assessed as effect on Mcl-1 level at 0.5 uM after 3 hrs by Western blot analysis relative to control; format: functional
[23] = target: T1, Retinoblastoma-associated protein (Homo sapiens); test: Inhibition of Rb phosphorylation in human KOPN8 cells assessed as ratio of phosphorylated Rb to total Rb levels at 0.5 uM after 3 hrs by Western blot analysis relative to control; format: cell-based; how it was run: as §2
[24] = system: KOPN-8; test: Effect on c-Myc expression in human KOPN8 cells at 0.5 uM pre-treated with NAC for 1 hr and measured after 3 hrs by Western blot analysis relative to control; format: functional
[25] = system: HepG2; test: Antiproliferative activity against human HepG2 cells after 72 hrs by CelTiter-Glo assay; format: functional, cell-based; conditions: HepG2, 72 h
[26] = species: Homo sapiens; test: Inhibition of RNA polymerase 2 C-terminal domain phosphorylation at Ser2 residue in human KOPN8 cells at 0.5 uM pre-treated with NAC for 1 hr and measured after 3 hrs by Western blot analysis relative to control; format: cell-based; how it was run: as §1
[27] = system: KOPN-8; test: Induction of apoptosis in human KOPN8 cells assessed as effect on Mcl-1 level at 0.5 uM pre-treated with NAC for 1 hr and measured after 24 hrs by Western blot analysis relative to control; format: functional

**Q.** How did the Activity [1] turn out when `CN1CC[C@H](c2c(O)cc(O)c3c(=O)cc(-c4ccccc4Cl)oc23)[C@H](O)C1` [ALVOCIDIB] was run?
**A.** The Activity was 16.47%.

**Q.** What about the “fold change (FC)” value [2] of the same molecule?
**A.** The value was 0.

**Q.** What about the “fold change (FC)” value [3] of the same molecule?
**A.** The value was 0.

**Q.** What about the fold change (FC) [4] of the same molecule?
**A.** Its fold change (FC) is 0.

**Q.** What about the fold change (FC) [5] of the same molecule?
**A.** The fold change (FC) was 1.1.

**Q.** And the fold change (FC) [6]?
**A.** The fold change (FC) was 0.4.

**Q.** What about the Activity [7] of the same molecule?
**A.** Its Activity is 17.5%.

**Q.** And the Activity [8]?
**A.** Its Activity is “Active”.

**Q.** And the “fold change (FC)” value [9]?
**A.** The value was 0.2.

**Q.** What about the EC50 [10] of the same molecule?
**A.** Its EC50 is > 86200 nM.

**Q.** What about the EC50 [11] of the same molecule?
**A.** The EC50 was > 86200 nM.

**Q.** What about the Activity [12] of the same molecule?
**A.** Its Activity is 66.03%.

**Q.** And the fold change (FC) [13]?
**A.** Its fold change (FC) is 1.1.

**Q.** And the Activity [14]?
**A.** Its Activity is “Active”.

**Q.** And the fold change (FC) [15]?
**A.** The fold change (FC) was 1.

**Q.** And the fold change (FC) [16]?
**A.** Its fold change (FC) is 0.

**Q.** And the EC50 [17]?
**A.** The EC50 was 193 nM.

**Q.** What about the EC50 [18] of the same molecule?
**A.** Its EC50 is 208 nM.

**Q.** What about the “fold change (FC)” value [19] of the same molecule?
**A.** The value was 0.

**Q.** And the EC50 [20]?
**A.** The EC50 was 204 nM.

**Q.** And the “fold change (FC)” value [21]?
**A.** Its value is 0.2.

**Q.** And the “fold change (FC)” value [22]?
**A.** Its value is 0.2.

**Q.** What about the fold change (FC) [23] of the same molecule?
**A.** Its fold change (FC) is 0.9.

**Q.** And the “fold change (FC)” value [24]?
**A.** The value was 0.2.

**Q.** And the EC50 [25]?
**A.** Its EC50 is 146 nM.

**Q.** What about the fold change (FC) [26] of the same molecule?
**A.** Its fold change (FC) is 0.6.

**Q.** And the “fold change (FC)” value [27]?
**A.** The value was 0.
